# In ChEMBL document CHEMBL1649231, “In vitro activities of panduratin A against clinical Staphylococcus strains” (2009):
# How the values were obtained:
# Format in all cases: functional
# [1] = system: Mammaliicoccus sciuri; assay: Antimicrobial activity against methicillin-susceptible coagulase-negative Staphylococcus sciuri assessed as resistant isolates after 24 hrs by broth microdilution method
# [2] = system: Staphylococcus epidermidis; assay: Bactericidal activity against methicillin-susceptible coagulase-negative Staphylococcus epidermidis after 24 hrs by plate counting method
# Procedure, shortened: (§1)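 Clinical staphylococcal isolates from patient body fluids, blood, genital secretions, pus or sputum; species by conventional methods or Vitek. Twofold dilutions in Mueller-Hinton broth, inoculum 5 × 10^5 CFU/ml, 37°C aerobic 24 h (CLSI M7-A6 microdilution). About 100 μl from each well without visible growth spread on MHA; 37°C 24 h. MBC = lowest concentration giving no growth on agar.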
# [3] = system: Staphylococcus simulans; assay: Bactericidal activity against methicillin-resistant coagulase-negative Staphylococcus simulans after 24 hrs by plate counting method; procedure, shortened: as §1
# [4] = system: Mammaliicoccus sciuri; assay: Antimicrobial activity against methicillin-resistant coagulase-negative Staphylococcus sciuri assessed as resistant isolates after 24 hrs by broth microdilution method
# [5] = system: Mammaliicoccus sciuri; assay: Antimicrobial activity against methicillin-susceptible coagulase-negative Staphylococcus sciuri after 24 hrs by broth microdilution method
# Procedure, shortened: (§2)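 Clinical isolates came from blood, body fluids, genital secretions, pus or sputum, identified conventionally or by Vitek. MICs were run by CLSI M7-A6 broth microdilution in Mueller-Hinton broth with 5 × 10^5 CFU/ml inoculum. Agents were twofold serially diluted, starting from 10% DMSO. Drug-free and uninoculated controls were included. Plates were incubated aerobically at 37°C for 24 h; MIC is the lowest concentration giving no visible growth.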
# [6] = system: Staphylococcus aureus; assay: Antimicrobial activity against methicillin-susceptible Staphylococcus aureus assessed as susceptible isolates after 24 hrs by broth microdilution method
# [7] = system: Staphylococcus aureus; assay: Antimicrobial activity against methicillin-susceptible Staphylococcus aureus after 24 hrs by broth microdilution method; procedure, shortened: as §2
# [8] = system: Staphylococcus epidermidis; assay: Bactericidal activity against methicillin-resistant coagulase-negative Staphylococcus epidermidis after 24 hrs by plate counting method
# [9] = system: Staphylococcus haemolyticus; assay: Antimicrobial activity against methicillin-resistant coagulase-negative Staphylococcus haemolyticus assessed as resistant isolates after 24 hrs by broth microdilution method
# [10] = system: Staphylococcus epidermidis; assay: Antimicrobial activity against methicillin-resistant coagulase-negative Staphylococcus epidermidis assessed as resistant isolates after 24 hrs by broth microdilution method
# [11] = system: Staphylococcus haemolyticus; assay: Antimicrobial activity against methicillin-susceptible coagulase-negative Staphylococcus haemolyticus after 24 hrs by broth microdilution method; procedure, shortened: as §2
# [12] = system: Staphylococcus epidermidis; assay: Antimicrobial activity against methicillin-susceptible coagulase-negative Staphylococcus epidermidis assessed as resistant isolates after 24 hrs by broth microdilution method
# [13] = system: Staphylococcus aureus; assay: Antimicrobial activity against methicillin-resistant Staphylococcus aureus assessed as resistant isolates after 24 hrs by broth microdilution method
# [14] = system: Staphylococcus epidermidis; assay: Antimicrobial activity against methicillin-susceptible coagulase-negative Staphylococcus epidermidis assessed as susceptible isolates after 24 hrs by broth microdilution method
# [15] = system: Mammaliicoccus sciuri; assay: Antimicrobial activity against methicillin-resistant coagulase-negative Staphylococcus sciuri after 24 hrs by broth microdilution method; procedure, shortened: as §2
# [16] = system: Staphylococcus hominis; assay: Antimicrobial activity against methicillin-susceptible coagulase-negative Staphylococcus hominis assessed as susceptible isolates after 24 hrs by broth microdilution method
# [17] = system: Staphylococcus haemolyticus; assay: Antimicrobial activity against methicillin-susceptible coagulase-negative Staphylococcus haemolyticus assessed as susceptible isolates after 24 hrs by broth microdilution method
# [18] = system: Staphylococcus hominis; assay: Antimicrobial activity against methicillin-resistant coagulase-negative Staphylococcus hominis assessed as resistant isolates after 24 hrs by broth microdilution method
# [19] = system: Staphylococcus simulans; assay: Bactericidal activity against methicillin-susceptible coagulase-negative Staphylococcus simulans after 24 hrs by plate counting method; procedure, shortened: as §1
# [20] = system: Staphylococcus aureus; assay: Bactericidal activity against methicillin-susceptible Staphylococcus aureus after 24 hrs by plate counting method; procedure, shortened: as §1
# [21] = system: Staphylococcus haemolyticus; assay: Antimicrobial activity against methicillin-resistant coagulase-negative Staphylococcus haemolyticus after 24 hrs by broth microdilution method; procedure, shortened: as §2
# [22] = system: Staphylococcus hominis; assay: Antimicrobial activity against methicillin-susceptible coagulase-negative Staphylococcus hominis assessed as resistant isolates after 24 hrs by broth microdilution method
# [23] = system: Staphylococcus simulans; assay: Antimicrobial activity against methicillin-susceptible coagulase-negative Staphylococcus simulans assessed as susceptible isolates after 24 hrs by broth microdilution method
# Procedure, shortened: (§3)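 Clinical isolates from blood, body fluids, pus, sputum or genital secretions, identified conventionally or by Vitek, were tested alongside ATCC 29213 and ATCC 12228 controls. CLSI M7-A6 broth microdilution in Mueller-Hinton broth used twofold dilutions from a 10% DMSO solution and 5 × 10^5 CFU/ml inoculum. Drug-free and uninoculated wells served as controls; incubation was aerobic at 37°C for 24 h. MIC was the lowest concentration with no visible growth.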
# [24] = system: Mammaliicoccus sciuri; assay: Bactericidal activity against methicillin-susceptible coagulase-negative Staphylococcus sciuri after 24 hrs by plate counting method; procedure, shortened: as §1
# [25] = system: Staphylococcus haemolyticus; assay: Bactericidal activity against methicillin-susceptible coagulase-negative Staphylococcus haemolyticus after 24 hrs by plate counting method; procedure, shortened: as §1
# [26] = system: Staphylococcus haemolyticus; assay: Antimicrobial activity against methicillin-susceptible coagulase-negative Staphylococcus haemolyticus assessed as resistant isolates after 24 hrs by broth microdilution method
# [27] = system: Staphylococcus haemolyticus; assay: Bactericidal activity against methicillin-resistant coagulase-negative Staphylococcus haemolyticus after 24 hrs by plate counting method
# [28] = system: Staphylococcus aureus; assay: Antimicrobial activity against methicillin-resistant Staphylococcus aureus after 24 hrs by broth microdilution method; procedure, shortened: as §2
# [29] = system: Staphylococcus hominis; assay: Antimicrobial activity against methicillin-resistant coagulase-negative Staphylococcus hominis after 24 hrs by broth microdilution method; procedure, shortened: as §2
# [30] = system: Staphylococcus hominis; assay: Bactericidal activity against methicillin-susceptible coagulase-negative Staphylococcus hominis after 24 hrs by plate counting method; procedure, shortened: as §1
# [31] = system: Staphylococcus hominis; assay: Bactericidal activity against methicillin-resistant coagulase-negative Staphylococcus hominis after 24 hrs by plate counting method
# [32] = system: Staphylococcus simulans; assay: Antimicrobial activity against methicillin-susceptible coagulase-negative Staphylococcus simulans assessed as resistant isolates after 24 hrs by broth microdilution method
# [33] = system: Staphylococcus simulans; assay: Antimicrobial activity against methicillin-resistant coagulase-negative Staphylococcus simulans assessed as resistant isolates after 24 hrs by broth microdilution method
# [34] = system: Staphylococcus aureus; assay: Antimicrobial activity against methicillin-susceptible Staphylococcus aureus assessed as resistant isolates after 24 hrs by broth microdilution method
# [35] = system: Mammaliicoccus sciuri; assay: Antimicrobial activity against methicillin-susceptible coagulase-negative Staphylococcus sciuri assessed as susceptible isolates after 24 hrs by broth microdilution method; procedure, shortened: as §3
# [36] = system: Staphylococcus epidermidis; assay: Antimicrobial activity against methicillin-susceptible coagulase-negative Staphylococcus epidermidis after 24 hrs by broth microdilution method; procedure, shortened: as §2
# [37] = system: Staphylococcus simulans; assay: Antimicrobial activity against methicillin-susceptible coagulase-negative Staphylococcus simulans after 24 hrs by broth microdilution method; procedure, shortened: as §2
# [38] = system: Staphylococcus epidermidis; assay: Antimicrobial activity against methicillin-resistant coagulase-negative Staphylococcus epidermidis after 24 hrs by broth microdilution method; procedure, shortened: as §2
# [39] = system: Staphylococcus hominis; assay: Antimicrobial activity against methicillin-susceptible coagulase-negative Staphylococcus hominis after 24 hrs by broth microdilution method; procedure, shortened: as §2
# [40] = system: Mammaliicoccus sciuri; assay: Bactericidal activity against methicillin-resistant coagulase-negative Staphylococcus sciuri after 24 hrs by plate counting method; procedure, shortened: as §1
# [41] = system: Staphylococcus simulans; assay: Antimicrobial activity against methicillin-resistant coagulase-negative Staphylococcus simulans after 24 hrs by broth microdilution method; procedure, shortened: as §2
# [42] = system: Staphylococcus aureus; assay: Bactericidal activity against methicillin-resistant Staphylococcus aureus after 24 hrs by plate counting method
# [43] = Staphylococcus epidermidis, 24 h
# [44] = Staphylococcus haemolyticus, 24 h
smiles,measurement,setting,value
CC1(C)S[C@@H]2[C@H](NC(=O)[C@H](N)c3ccccc3)C(=O)N2[C@H]1C(=O)O [AMPICILLIN],Activity,[1],100%
same,MBC50,[2],4 mg/L
same,MBC90,[2],128 mg/L
same,MBC,[2]; [43],1 mg/L
same,MBC50,[3],32 mg/L
same,MBC90,[3],256 mg/L
same,MBC,"[3]; Staphylococcus simulans, 24 h",> 2 mg/L
same,Activity,[4],100%
same,MIC50,[5],2 mg/L
same,MIC90,[5],16 mg/L
same,Activity,[6],0%
same,MIC50,[7],32 mg/L
same,MIC90,[7],32 mg/L
same,MBC50,[8],32 mg/L
same,MBC90,[8],256 mg/L
same,MBC,[8]; [43],> 2 mg/L
same,Activity,[9],100%
same,Activity,[10],100%
same,MIC50,[11],2 mg/L
same,MIC90,[11],16 mg/L
same,Activity,[12],100%
same,Activity,[13],100%
same,Activity,[14],0%
same,MIC50,[15],16 mg/L
same,MIC90,[15],64 mg/L
same,Activity,[16],0%
same,Activity,[17],0%
same,Activity,[18],100%
same,MBC50,[19],4 mg/L
same,MBC90,[19],128 mg/L
same,MBC50,[20],64 mg/L
same,MBC90,[20],128 mg/L
same,MBC,"[20]; Staphylococcus aureus, 24 h",1 mg/L
same,MIC50,[21],16 mg/L
same,MIC90,[21],64 mg/L
same,Activity,[22],100%
same,Activity,[23],0%
same,MBC50,[24],4 mg/L
same,MBC90,[24],128 mg/L
same,MBC,"[24]; Mammaliicoccus sciuri, 24 h",1 mg/L
same,MBC50,[25],4 mg/L
same,MBC90,[25],128 mg/L
same,MBC,[25]; [44],1 mg/L
same,Activity,[26],100%
same,MBC50,[27],32 mg/L
same,MBC90,[27],256 mg/L
same,MBC,[27]; [44],> 2 mg/L
same,MIC50,[28],16 mg/L
same,MIC90,[28],64 mg/L
same,MIC50,[29],16 mg/L
same,MIC90,[29],64 mg/L
same,MBC50,[30],4 mg/L
same,MBC90,[30],128 mg/L
same,MBC,"[30]; Staphylococcus hominis, 24 h",1 mg/L
same,MBC50,[31],32 mg/L
same,MBC90,[31],256 mg/L
same,MBC,"[31]; Staphylococcus hominis, 24 h",> 2 mg/L
same,Activity,[32],100%
same,Activity,[33],100%
same,Activity,[34],100%
same,Activity,[35],0%
same,MIC50,[36],2 mg/L
same,MIC90,[36],16 mg/L
same,MIC50,[37],2 mg/L
same,MIC90,[37],16 mg/L
same,MIC50,[38],16 mg/L
same,MIC90,[38],64 mg/L
same,MIC50,[39],2 mg/L
same,MIC90,[39],16 mg/L
same,MBC50,[40],32 mg/L
same,MBC90,[40],256 mg/L
same,MBC,"[40]; Mammaliicoccus sciuri, 24 h",> 2 mg/L
same,MIC50,[41],16 mg/L
same,MIC90,[41],64 mg/L
same,MBC90,[42],256 mg/L
same,MBC,"[42]; Staphylococcus aureus, 24 h",32 mg/L
